Source: PubChem BioAssay (The Scripps Research Institute Molecular Screening Center)
An excerpt weighted towards active compounds, which were near 2.7% of everything screened.
OX1R antag-1: antagonists of human orexin 1 receptor (OX1R) | OX1R-expressing cells, FRET antagonist read-out | inhibition, % at 6.6 µM | 330,000 tested, 1.8% active; in the data active = inhibition mostly above about 38%, no sharp cut-off; inactive = mostly below about 40%;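 also: 0% = agonist challenge alone and 100% = reference antagonist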
V1R ag counter: agonists of human V1a receptor, primary screen, counter-screen for OXTR agonist project, fluorescence, CHO-V1R cells; 320,000 tested, 0.25% active; Fluo-8 calcium fluorescence, agonist mode; 0% DMSO, 100% 3 nM vasopressin; activation, % at 3 µM; Vasopressin V1a receptor (Homo sapiens), P37288;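 active = activation above the mean activation of all tested compounds plus 3 SD, per screening run, cut at about 20% in these data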;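 also: signal is peak over basal fluorescence ratio across a 100 second FLIPR read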
OXTR potentiate: human OXTR potentiators, primary screen, fluorescence, CHO-OTR cells, Fluo-8 calcium. Oxytocin receptor (Homo sapiens), P30559. Fluo-8 calcium fluorescence, potentiator mode; 0% = oxytocin EC15, 100% = EC100. activation, % at 3 µM. 320,000 tested, 0.061% active;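 active = activation above that plate's cutoff, the mean activation of tested compounds plus 3 SD, cut at about 6.6% in these data, passing the limit was not always enough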;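 also: 100% uses oxytocin at 75 nM as the full agonist control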
Target sequence (P30559 whole entry, looked up): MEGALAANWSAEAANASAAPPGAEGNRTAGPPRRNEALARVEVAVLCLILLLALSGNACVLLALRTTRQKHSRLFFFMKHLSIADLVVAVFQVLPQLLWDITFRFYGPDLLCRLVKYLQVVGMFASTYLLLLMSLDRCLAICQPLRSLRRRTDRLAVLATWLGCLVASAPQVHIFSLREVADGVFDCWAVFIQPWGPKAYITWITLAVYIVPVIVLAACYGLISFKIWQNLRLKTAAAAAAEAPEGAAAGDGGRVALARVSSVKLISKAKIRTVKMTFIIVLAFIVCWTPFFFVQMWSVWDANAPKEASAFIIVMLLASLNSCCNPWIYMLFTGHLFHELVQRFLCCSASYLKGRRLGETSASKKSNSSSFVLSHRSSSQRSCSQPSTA
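Measured by – Fluo-8 calcium dye fluorescence · Test system – human OTR in CHO cells · Dosing – one concentration, 3.0 µM compound · Controls – EC15 oxytocin alone as 0%, 75 nM oxytocin as 100% · Evaluation – normalized max/min fluorescence ratio, % activation · Timing – 6 min pre-incubation, 100 s read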
OX1R antag-2: OX1R (HCRTR1) antagonists, primary screen, fluorescence, CHO/OX1R cells, Fluo-8 calcium, orexin A | Fluo-8 calcium fluorescence | inhibition, % at 5 µM | 330,000 tested, 0.43% active;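 active = inhibition above its plate's threshold, mean inhibition of all tested compounds on the plate plus 3 SD, cut at about 37% in these data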;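 also: 0% = orexin A challenge wells and 100% = SB-334867-A antagonist wells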
OXTR agonist: human OXTR agonists, primary screen, fluorescence, CHO-OTR cells, Fluo-8 calcium; AID 2435, 2010; Oxytocin receptor (Homo sapiens), P30559; activation, % at 3 µM; Fluo-8 calcium fluorescence; normalized: DMSO 0%, oxytocin 100%; 320,000 tested, 0.32% active;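 active = activation above the mean of all tested compounds plus 3 SD, cutoff set per screening run, cut at about 20% in these data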;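 also: peak over basal fluorescence ratio from a 100 s FLIPR kinetic read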
CHO parental Ca: ATP-evoked calcium signal inhibitors, parental CHO, primary screen, counter-screen for OX1R antagonist project, cell-based, fluorescence, Fluo-8 calcium dye. parental CHO-K1, ATP-induced calcium, Fluo-8 fluorescence. inhibition, % at 5.6 µM. 330,000 tested, 0.63% active. AID 463079, 2010;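 active = inhibition above that plate's mean sample inhibition plus 3 SD, cut at about 26% in these data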;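 also: 0% = ATP-challenged DMSO wells and 100% = DMSO wells without ATP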
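test system = CHO parental line | reagent = ATP stimulus | measured by = intracellular calcium via Fluo-8 no-wash fluorescent dye | control set = ATP and no-ATP DMSO wells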
OX1R HTRF conf: OX1R (HCRTR1) antagonists, confirmation, cell-based, HTRF; 1,800 tested, 49% active; inhibition, % at 6.6 µM; OX1R-expressing cells, HTRF antagonist assay; shares compounds with OX1R antag-1; in the data active = inhibition above about 55%;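 also: CHO cells expressing OX1R stimulated with orexin A at about EC80; 0% = agonist challenge alone and 100% = reference antagonist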
CHO-K1 HTRF cnt: signal inhibition in parental CHO-K1 cells, counter-screen for OX1R antagonist project, cell-based, HTRF; shares compounds with OX1R antag-1; inhibition, % at 6.6 µM; 1,800 tested, 48% active; HTRF counterscreen; AID 493232, 2011; in the data active = inhibition above about 17%;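 also: 0% = agonist challenge with vehicle and 100% = vehicle alone without agonist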
Active calls of the source: *; / = not tested or not shown.

SMILES	OX1R antag-1	V1R ag counter	OXTR potentiate	OX1R antag-2	OXTR agonist	CHO parental Ca	OX1R HTRF conf	CHO-K1 HTRF cnt
CN(CC(=O)Nc1ccc(Cl)c(C(F)(F)F)c1)C(=O)Cc1cccs1	23	8	-16	-18	3	-4	/	/
CCN(CC)S(=O)(=O)c1cc(NC(=O)Cc2n[nH]c(=O)c3ccccc23)ccc1C	6	0	-5	-9	0	6	/	/
Cn1c(=O)c2c(ncn2CC(=O)NC[C@H]2O[C@@H](n3cnc4c(N)ncnc43)[C@H](O)[C@@H]2O)n(C)c1=O	1	/	/	-2	/	-4	/	/
O=C(CNc1ccccc1)c1ccc([N+](=O)[O-])cc1	49	1	-6	4	1	7	/	/
CCOC(=O)c1cc2c(=O)n3ccccc3nc2n(CCCOC)c1=NC(=O)c1ccncc1	85*	0	-7	-9	0	-19	34	33*
O=C(CN1CCN(c2ccc(O)cc2)CC1)Nc1cc([N+](=O)[O-])ccc1Cl	79*	1	-6	8	-1	-7	32	47*
O=C(N[C@@H]1c2ccccc2CC[C@@H]1OCc1ccccc1)c1ccc(C(F)(F)F)cc1	3	/	/	0	/	-10	/	/
O=C(COC(=O)c1ccc([N+](=O)[O-])o1)c1ccccc1	29	0	-13	-11	-1	-7	/	/
O=C(COC(=O)c1ccc(F)c(S(=O)(=O)N2CCOCC2)c1)NCc1ccc(Cl)cc1	8	9	-9	-15	10	-13	/	/
O=C(NCC(=O)N1CCCCC1)c1ccc2ccccc2c1	8	0	-8	12	-1	2	/	/
Cn1c(N)c(C(=O)COC(=O)c2ccc([N+](=O)[O-])o2)c(=O)n(C)c1=O	105*	1	0	-11	1	-11	31	55*
CCOc1ccc(OCC(=O)c2c(O)c3ccccc3oc2=O)cc1	79*	0	-13	-8	-1	5	16	-11
COCCn1c(Cc2ccccc2)nnc1SC(C)C(=O)NC1CC1 (configuration not stated)	-1	1	1	-12	0	-18	/	/
CC(Oc1cc2oc(=O)cc(-c3ccccc3)c2cc1Cl)C(=O)NCC1CCC(C(=O)O)CC1 (configuration not stated)	24	1	-1	-5	0	-3	/	/
CCC(=O)Nc1ccc(C(=O)NNC(=O)c2cc([N+](=O)[O-])cc([N+](=O)[O-])c2)cc1	181*	0	-3	-6	2	5	19	11
O=c1nc(-c2ccccc2)cn[nH]1	148*	-1	-10	-11	0	5	38	37*
COc1ccc(NC(=S)Nc2ccc3nc(C)c(C)nc3c2)cc1	30	0	-6	-18	0	-11	/	/
O=C(OC1CCOC1=O)c1cc(-c2ccc(Br)cc2)nc2ccccc12 (configuration not stated)	13	0	-2	-8	-1	-20	/	/
Fc1ccc(-c2cc3nc(-c4ccccc4)cc(N4CCOCC4)n3n2)cc1	7	-1	4	-27	0	-13	/	/
CC(=O)Nc1ccc(S(=O)(=O)/N=C2\C(=O)c3ccccc3C([O-])=C2n2cc[n+](-c3ccccn3)c2)cc1	144*	0	2	-10	0	-4	35	38*
Cc1ccc(SCc2c(C(=O)N/N=C/c3ccccc3)nnn2-c2nonc2N)cc1	47	0	-14	22	-1	-47	/	/
CC1(C)CC(NC(=O)c2cc([N+](=O)[O-])cc([N+](=O)[O-])c2)CC(C)(C)N1	98*	0	0	-2	1	-6	78*	78*
O=C(NCCCN1CCOCC1)c1cc2cc(Br)ccc2oc1=O	124*	1	-5	-18	2	-20	42	41*
C=CCNC(=O)CCC(=O)NNc1nc2ccccc2c2nc(-c3ccccc3)nn12	84*	1	-9	27	0	-5	86*	6
CCOc1ccc(-n2c(=S)sc3c(=O)[nH]c(SCC(=O)NCc4ccco4)nc32)cc1	18	1	-7	12	1	0	/	/
SMILES	OX1R antag-1	V1R ag counter	OXTR potentiate	OX1R antag-2	OXTR agonist	CHO parental Ca	OX1R HTRF conf	CHO-K1 HTRF cnt
Cc1c(C(=O)N(C)Cc2nc3ccccc3c(=O)[nH]2)oc2ccccc12	11	2	-1	-23	1	-23	/	/
O=c1[nH]c2ccccc2c(O)c1-c1cc2ccccc2oc1=O	18	0	-14	-19	0	-10	/	/
C[n+]1cnc(-c2ccccc2)cc1-c1ccccc1	85*	2	0	-5	0	14	43	64*
Cc1ccc(N2C(=O)c3ccc(C(=O)NCCN4CCOCC4)cc3C2=O)cc1	82*	2	-16	-12	2	-6	51	44*
Cc1cccn2c(=O)c3cc(C(=O)NCCN4CCOCC4)c(=N)n(CCc4ccccc4)c3nc12	109*	0	-21	-34	0	-20	57*	72*
COc1ccc(C(=O)O)cc1NS(=O)(=O)c1cccc2nsnc12	116*	1	-10	-9	0	-15	42	30*
CCCC[n+]1ccn(C2=C([O-])c3ccccc3C(=O)/C2=N\S(=O)(=O)c2ccc(Br)cc2)c1	20	0	2	-21	0	-15	/	/
CC/C=C\C/C=C\C/C=C\CCCCCCCC(=O)O	13	0	-1	-14	1	-15	/	/
COc1ccc(-c2oc3ccc(N4CCOCC4)cc3c2C#CCO)cc1	81*	1	-21	13	3	-11	39	7
CCC1(c2ccc(F)cc2)NC(=O)N(CC(=O)N2c3ccccc3NC(=O)CC2C)C1=O (configuration not stated)	1	-1	-5	-8	-1	-6	/	/
COc1ccc(OC)c(Nc2nc(N)nc(-c3cc4ccccc4o3)n2)c1	80*	0	-17	12	1	16	34	12
COc1ccccc1NCCC(=O)O	13	1	-1	2	0	18	/	/
N#Cc1c(=O)c2nc(NCCCO)ncc2n2c(=O)c3ccccc3[nH]c12	19	1	-13	-14	-2	7	/	/
